{
  "source": "paper PMC3846175",
  "about": "(Bioorganic & medicinal chemistry, 2013)",
  "key": {"[1]": {"test_system": "T. b. r. STIB900", "details": "mouse, ref [10], [14], [16], [23], cited from earlier work"}, "[2]": {"test_system": "T. b. brucei GVR35", "details": "mouse; po 100 mg/kg for 5 days; ref [5]; cited from earlier work"}, "[3]": {"test_system": "Trypanosoma brucei rhodesiense STIB900", "details": "read-out: T. b. r. IC50; strain STIB900; comparator data; ref [10], [16]; cited from earlier work"}, "[4]": {"test_system": "Plasmodium falciparum K1", "details": "read-out: P. f. IC50; strain K1; comparator data; ref [10], [16]; cited from earlier work"}, "[5]": {"test_system": "T. b. r. STIB900", "test": "T. b. r. STIB900 acute mouse model", "type": "in vivo, Trypanosoma brucei rhodesiense"}, "[6]": {"test_system": "poly(dA-dT)2", "test": "Thermal melting", "type": "binding"}, "[7]": {"test_system": "T. b. brucei GVR35", "test": "T. b. brucei GVR35 CNS mouse model", "type": "in vivo, Trypanosoma brucei brucei", "how_it_was_run": "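Second-stage (CNS) infection model in mice with T. b. brucei GVR35. The test compound was given orally at 100 mg/kg for 5 days, and a 10-day course was also run. The comparator was diminazene, given as a single 40 mg/kg intraperitoneal dose. Survival was the endpoint. Protocols were approved by the Canton Basel-Stadt veterinary authorities.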"}, "[8]": {"test_system": "Plasmodium falciparum K1", "test": "In vitro assay with P. f. K1 strain", "type": "cell-based", "details": "IC50 ratio"}, "[9]": {"details": "po 100 mg/kg for 5 days, 100 mg/kg"}},
  "note": "pIC50: −log10 of the molar value. Values joined by “and” are separate entries in the source; they are usually repeats but may differ in a detail not shown here. Identical values can stand only once. Counter-ions that a name gives are not always drawn. Like-named read-outs stand apart in the source and are kept apart here.",
  "data": [
    {"smiles": "N=C(N)c1ccc(-c2ccc(-c3ccc(C(=N)N)cc3)o2)cc1", "note": "[2a, furamidine]", "values": [
      {"measurement": "Cures (mice that survive and are parasite free for 60 days)", "setting": "[1]; ip 5 mg/kg daily for 4 days", "result": "1/4"},
      {"measurement": "Survival (average days of survival)", "setting": "[1]; ip 5 mg/kg daily for 4 days", "result": ">46", "unit": "days"},
      {"measurement": "Cures (mice that survive and are parasite free for 60 days)", "setting": "[1]; ip 20 mg/kg daily for 4 days", "result": "3/4"},
      {"measurement": "Survival (average days of survival)", "setting": "[1]; ip 20 mg/kg daily for 4 days", "result": ">57.75", "unit": "days"}
    ]},
    {"smiles": "N=C(NO)c1ccc(-c2ccc(-c3ccc(/C(N)=N\\O)cc3)o2)cc1", "note": "[2b]", "values": [
      {"measurement": "Cures (mice that survive and are parasite free for 60 days)", "setting": "[1]; po 100 mg/kg daily for 4 days, 100 mg/kg", "result": "no cure and 0/4"}
    ]},
    {"smiles": "CONC(=N)c1ccc(-c2ccc(-c3ccc(C(=N)NOC)cc3)o2)cc1", "note": "[2c, pafuramidine]", "values": [
      {"measurement": "Cures (mice that survive and are parasite free for 60 days)", "setting": "[1]; po 10 mg/kg daily for 4 days", "result": "4/4"},
      {"measurement": "Survival (average days of survival)", "setting": "[1]; po 10 mg/kg daily for 4 days", "result": ">60", "unit": "days"},
      {"measurement": "Cures (mice that survive and are parasite free for 60 days)", "setting": "[1]; po 25 mg/kg daily for 4 days", "result": "4/4"},
      {"measurement": "Survival (average days of survival)", "setting": "[1]; po 25 mg/kg daily for 4 days", "result": ">60", "unit": "days"},
      {"measurement": "MSD (mean survival days)", "setting": "[2]", "result": ">167.8", "unit": "days"},
      {"measurement": "No. of mice cured (survival >180 days without parasitemia relapse)", "setting": "[2]", "result": "3/5"}
    ]},
    {"smiles": "N=C(N)c1ccc(-c2ccc(-c3ccc(C(=N)N)cn3)o2)cc1", "note": "[3a]", "values": [
      {"measurement": "pIC50", "setting": "[3]", "result": 8.19},
      {"measurement": "Cures (mice that survive and are parasite free for 60 days)", "setting": "[1]; ip 5 mg/kg daily for 4 days", "result": "3/4"},
      {"measurement": "Survival (average days of survival)", "setting": "[1]; ip 5 mg/kg daily for 4 days", "result": ">54.5", "unit": "days"},
      {"measurement": "Cures (mice that survive and are parasite free for 60 days)", "setting": "[1]; ip 20 mg/kg daily for 4 days", "result": "4/4"},
      {"measurement": "Survival (average days of survival)", "setting": "[1]; ip 20 mg/kg daily for 4 days", "result": ">60", "unit": "days"},
      {"measurement": "pIC50", "setting": "[4]", "result": 8.19}
    ]},
    {"smiles": "CO/N=C(\\N)c1ccc(-c2ccc(-c3ccc(/C(N)=N/OC)cn3)o2)cc1", "note": "[3c]", "values": [
      {"measurement": "Cures (mice that survive and are parasite free for 60 days)", "setting": "[1]; po 25 mg/kg daily for 4 days", "result": "4/4"},
      {"measurement": "Survival (average days of survival)", "setting": "[1]; po 25 mg/kg daily for 4 days", "result": ">60", "unit": "days"},
      {"measurement": "MSD (mean survival days)", "setting": "[2]", "result": ">180", "unit": "days"},
      {"measurement": "No. of mice cured (survival >180 days without parasitemia relapse)", "setting": "[2]", "result": "5/5"}
    ]},
    {"smiles": "N=C(N)c1ccc(-c2ccc(-c3ccc(C(=N)N)cn3)o2)nc1", "note": "[4a]", "values": [
      {"measurement": "pIC50", "setting": "[3]", "result": 7.68},
      {"measurement": "Cures (mice that survive and are parasite free for 60 days)", "setting": "[1]; ip 5 mg/kg daily for 4 days", "result": "3/4"},
      {"measurement": "Survival (average days of survival)", "setting": "[1]; ip 5 mg/kg daily for 4 days", "result": ">49.5", "unit": "days"},
      {"measurement": "Cures (mice that survive and are parasite free for 60 days)", "setting": "[1]; ip 20 mg/kg daily for 4 days", "result": "4/4"},
      {"measurement": "Survival (average days of survival)", "setting": "[1]; ip 20 mg/kg daily for 4 days", "result": ">60", "unit": "days"},
      {"measurement": "pIC50", "setting": "[4]", "result": 7.08}
    ]},
    {"smiles": "CO/N=C(\\N)c1ccc(-c2ccc(-c3ccc(/C(N)=N/OC)cn3)o2)nc1", "note": "[4c]", "values": [
      {"measurement": "Cures (mice that survive and are parasite free for 60 days)", "setting": "[1]; po 25 mg/kg daily for 4 days", "result": "2/4"},
      {"measurement": "Survival (average days of survival)", "setting": "[1]; po 25 mg/kg daily for 4 days", "result": ">42", "unit": "days"},
      {"measurement": "MSD (mean survival days)", "setting": "[2]", "result": ">180", "unit": "days"},
      {"measurement": "No. of mice cured (survival >180 days without parasitemia relapse)", "setting": "[2]", "result": "5/5"}
    ]},
    {"smiles": "N=C(N)c1ccc(-c2cncc(-c3ccc(C(=N)N)cc3F)n2)c(F)c1", "note": "[15b, 2,6-Di-(4′-amidino-2′-fluorophenyl)pyrazine hydrochloride]", "values": [
      {"measurement": "Cures (mice that survive and are parasite free for 60 days)", "setting": "[5]; ip 5 mg/kg daily for 4 days", "result": "no cures"}
    ]},
    {"smiles": "N=C(N)c1ccc(-c2cncc(-c3ccc(C(=N)N)cn3)n2)cc1", "note": "[19a, 2-(4′-amidinophenyl)-6-(5′-amidinopyridin-2′-yl)pyrazine hydrochloride]", "values": [
      {"measurement": "Decrease in ΔTm value relative to parent compound 10", "setting": "[6]", "result": 2, "unit": "°C"}
    ]},
    {"smiles": "N=C(N)c1ccc(-c2cncc(-c3ccc(C(=N)N)cn3)n2)nc1", "note": "[23a, 2,6-Di-(5′-amidinopyridin-2′-yl)pyrazine hydrochloride]", "values": [
      {"measurement": "Decrease in ΔTm value relative to parent compound 10", "setting": "[6]", "result": 3.9, "unit": "°C"}
    ]},
    {"smiles": "N=C(N)c1ccc(-c2cncc(-c3ccc(C(=N)N)nc3)n2)cn1", "note": "[23b, 2,6-Di-(2′-amidinopyridin-5′-yl)pyrazine hydrochloride]", "values": [
      {"measurement": "Decrease in ΔTm value relative to parent compound 10", "setting": "[6]", "result": 3.0, "unit": "°C"}
    ]},
    {"smiles": "N/C(=N\\O)c1ccc(-c2cncc(-c3ccc(/C(N)=N\\O)nc3)n2)cn1", "note": "[24b, 2,6-Di-(2′-N-hydroxyamidinopyridin-5′-yl)pyrazine hydrochloride]", "values": [
      {"measurement": "MSD (mean survival days)", "setting": "[7]; po 100 mg/kg for 5 days", "result": 67.2, "unit": "days"},
      {"measurement": "No. of mice cured (survival >180 days without parasitemia relapse)", "setting": "[7]; [9]", "result": "not curative and 0/5"},
      {"measurement": "Cures (mice that survive and are parasite free for 60 days)", "setting": "[5]; po 25 mg/kg daily for 4 days", "result": "cures of all mice"}
    ]},
    {"smiles": "CO/N=C(\\N)c1ccc(-c2cncc(-c3ccc(/C(N)=N\\OC)cn3)n2)nc1", "note": "[25a, 2,6-Di-(5′-N-methoxyamidinopyridin-2′-yl)pyrazine hydrochloride]", "values": [
      {"measurement": "MSD (mean survival days)", "setting": "[7]; po 100 mg/kg for 5 days", "result": 95.2, "unit": "days"},
      {"measurement": "No. of mice cured (survival >180 days without parasitemia relapse)", "setting": "[7]; [9]", "result": "not curative and 0/5"}
    ]},
    {"smiles": "N=C(N)c1ccc(-c2cnc(-c3ccc(C(=N)N)cc3)cn2)cc1", "note": "[compound 6]", "values": [
      {"measurement": "pIC50", "setting": "[3]", "result": 7.74},
      {"measurement": "Cures (mice that survive and are parasite free for 60 days)", "setting": "[1]; ip 5 mg/kg daily for 4 days, 5 mg/kg", "result": "no cure and 0/4"},
      {"measurement": "pIC50", "setting": "[4]", "result": 9.40}
    ]},
    {"smiles": "N=C(N)c1ccc(-c2cncc(-c3ccc(C(=N)N)cc3)n2)cc1", "note": "[compound 10, 2,6-Di-(4′-amidinophenyl)pyrazine hydrochloride]", "values": [
      {"measurement": "Fold less potent than 6 against P. f.", "setting": "[8]", "result": 25, "unit": "fold"}
    ]},
    {"smiles": "N/C(=N\\O)c1ccc(-c2cncc(-c3ccc(/C(N)=N/O)cc3)n2)cc1", "note": "[compound 11, 2,6-Di-(4′-N-hydroxyamidinophenyl)pyrazine hydrochloride]", "values": [
      {"measurement": "No. of mice cured (survival >180 days without parasitemia relapse)", "setting": "[7]; [9]", "result": "no cures and 0/5"},
      {"measurement": "Cures (mice that survive and are parasite free for 60 days)", "setting": "[5]; po 25 mg/kg daily for 4 days", "result": "cures of all mice"}
    ]},
    {"smiles": "CO/N=C(\\N)c1ccc(-c2cncc(-c3ccc(/C(N)=N\\OC)cc3)n2)cc1", "note": "[compound 12, 2,6-Di-(4′-N-methoxyamidinophenyl)pyrazine hydrochloride]", "values": [
      {"measurement": "No. of mice cured (survival >180 days without parasitemia relapse)", "setting": "[7]; po 100 mg/kg for 5 days", "result": "2/5"},
      {"measurement": "No. of mice cured (survival >180 days without parasitemia relapse)", "setting": "[7]; po 100 mg/kg for 10 days", "result": "3/4"}
    ]}
  ]
}
